In brackets after ≈: the same amount, converted by molar mass.
Experiments:
Format in all cases: functional
Staphylococcus aureus [1] = experiment: Antibacterial activity against Staphylococcus aureus ATCC 25923 by broth microdilution method
Plasmodium falciparum = experiment: Antimalarial activity against chloroquine-sensitive Plasmodium falciparum 3D7 after 72 hrs by SYBR Green-1 staining based fluorescence assay; details: 3D7, 72 h
Klebsiella pneumoniae = experiment: Antibacterial activity against Klebsiella pneumoniae ATCC 27736 by broth microdilution method
In short: (§1)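 Bacteria were tested by the NCCLS method in Mueller Hinton broth, with gentamicin and norfloxacin as reference drugs.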

Staphylococcus aureus [2] = experiment: Antibacterial activity against methicillin-resistant Staphylococcus aureus ATCC 700699 by broth microdilution method; details: Mu50
[3] = test system: Trichophyton mentagrophytes; experiment: Anti-fungal activity against Trichophyton mentagrophytes after 48 hrs by broth microdilution method
Escherichia coli = experiment: Antibacterial activity against Escherichia coli ATCC 9637 by broth microdilution method; details: W; in short: as §1
Pseudomonas aeruginosa = experiment: Antibacterial activity against Pseudomonas aeruginosa ATCC BAA-427 by broth microdilution method; in short: as §1
Cryptococcus neoformans = experiment: Anti-fungal activity against Cryptococcus neoformans after 48 hrs by broth microdilution method
Candida parapsilosis = experiment: Anti-fungal activity against Candida parapsilosis ATCC 22019 after 48 hrs by broth microdilution method; details: Lodderomyces parapsilosis, ATCC 22019, 48 h
Aspergillus fumigatus = experiment: Anti-fungal activity against Aspergillus fumigatus after 48 hrs by broth microdilution method
Sporothrix schenckii = experiment: Anti-fungal activity against Sporothrix schenckii after 48 hrs by broth microdilution method
Candida albicans = experiment: Anti-fungal activity against Candida albicans after 48 hrs by broth microdilution method
Staphylococcus aureus [4] = experiment: Antibacterial activity against Staphylococcus aureus ATCC 29213 by broth microdilution method

Row | SMILES | IC50 (Staphylococcus aureus [1]) [µg/mL] | MIC (Staphylococcus aureus [1]) [µg/mL] | IC50 (Plasmodium falciparum) [nM] | IC50 (Klebsiella pneumoniae) [µg/mL] | MIC (Klebsiella pneumoniae) [µg/mL] | IC50 (Staphylococcus aureus [2]) [µg/mL] | MIC (Staphylococcus aureus [2]) [µg/mL] | IC50 [3] [µg/mL] | MIC [3] [µg/mL] | IC50 (Escherichia coli) [µg/mL] | MIC (Escherichia coli) [µg/mL] | IC50 (Pseudomonas aeruginosa) [µg/mL] | MIC (Pseudomonas aeruginosa) [µg/mL] | MIC (Cryptococcus neoformans) [µg/mL] | MIC (Candida parapsilosis) [µg/mL] | MIC (Aspergillus fumigatus) [µg/mL] | MIC (Sporothrix schenckii) [µg/mL] | MIC (Candida albicans) [µg/mL] | IC50 (Staphylococcus aureus [4]) [µg/mL] | MIC (Staphylococcus aureus [4]) [µg/mL] | also measured
1 | CC(C)Cn1sc2ccccc2c1=O | 10.6 (≈ 51.1 µM) | 15.4 (≈ 74.3 µM) | > 2000 | > 50 | > 50 | 4.7 (≈ 22.7 µM) | 5.2 (≈ 25.1 µM) | > 50 | > 50 | > 50 | > 50 | > 50 | > 50 | 0.4 (≈ 1.93 µM) | 1.1 (≈ 5.31 µM) | 2.6 (≈ 12.5 µM) | 1.4 (≈ 6.75 µM) | 0.6 (≈ 2.89 µM) | 6.3 (≈ 30.4 µM) | 9.8 (≈ 47.3 µM) | IC50 (Candida parapsilosis): 1 µg/mL (≈ 4.82 µM); IC50 (Aspergillus fumigatus): 1.3 µg/mL (≈ 6.27 µM)
2 | COC(=O)[C@H](C(C)C)n1sc2ccccc2c1=O | 2.4 (≈ 9.05 µM) | 2.9 (≈ 10.9 µM) | > 2000 | > 50 | > 50 | 0.82 (≈ 3.09 µM) | 0.97 (≈ 3.66 µM) | 1.7 (≈ 6.41 µM) | 2.4 (≈ 9.05 µM) | > 50 | > 50 | > 50 | > 50 | 4.5 (≈ 17 µM) | 3.1 (≈ 11.7 µM) | 12.5 (≈ 47.1 µM) | 11.9 (≈ 44.8 µM) | 2.3 (≈ 8.67 µM) | 2.6 (≈ 9.8 µM) | 4.6 (≈ 17.3 µM) | IC50 (Cryptococcus neoformans): 2.5 µg/mL (≈ 9.42 µM); IC50 (Candida parapsilosis): 1.6 µg/mL (≈ 6.03 µM); IC50 (Sporothrix schenckii): 2.5 µg/mL (≈ 9.42 µM); IC50 (Candida albicans): 1.2 µg/mL (≈ 4.52 µM)
3 | C[C@@H](c1ccccc1)n1sc2ccccc2c1=O | 6.8 (≈ 26.6 µM) | 10.2 (≈ 39.9 µM) | > 2000 | > 50 | > 50 | 1 (≈ 3.92 µM) | 1.9 (≈ 7.44 µM) | 0.7 (≈ 2.74 µM) | 0.4 (≈ 1.57 µM) | > 50 | > 50 | > 50 | > 50 | 2.9 (≈ 11.4 µM) | 2.1 (≈ 8.22 µM) | 6.5 (≈ 25.5 µM) | 1.6 (≈ 6.27 µM) | 1 (≈ 3.92 µM) | 4.6 (≈ 18 µM) | 8.5 (≈ 33.3 µM) | IC50 (Cryptococcus neoformans): 1 µg/mL (≈ 3.92 µM); IC50 (Candida parapsilosis): 0.7 µg/mL (≈ 2.74 µM); IC50 (Aspergillus fumigatus): 0.4 µg/mL (≈ 1.57 µM); IC50 (Sporothrix schenckii): 0.4 µg/mL (≈ 1.57 µM); IC50 (Candida albicans): 0.5 µg/mL (≈ 1.96 µM)
4 | O=c1c2ccccc2sn1Cc1ccc2c(c1)OCO2 | 2.2 (≈ 7.71 µM) | 2.6 (≈ 9.11 µM) | > 2000 | > 50 | > 50 | 0.6 (≈ 2.1 µM) | 1 (≈ 3.5 µM) | – | 1.5 (≈ 5.26 µM) | > 50 | > 50 | > 50 | > 50 | 0.8 (≈ 2.8 µM) | > 50 | 1.7 (≈ 5.96 µM) | 0.5 (≈ 1.75 µM) | 0.7 (≈ 2.45 µM) | 1.9 (≈ 6.66 µM) | 2.5 (≈ 8.76 µM) | IC50 (Cryptococcus neoformans): 0.8 µg/mL (≈ 2.8 µM); IC50 (Aspergillus fumigatus): 1.5 µg/mL (≈ 5.26 µM); IC50 (Sporothrix schenckii): 0.3 µg/mL (≈ 1.05 µM); IC50 (Candida albicans): 0.56 µg/mL (≈ 1.96 µM)
5 | O=c1c2ccccc2sn1C1CCCCC1n1sc2ccccc2c1=O (stereo not given) | 3.2 (≈ 8.37 µM) | 3.4 (≈ 8.89 µM) | > 2000 | > 50 | > 50 | 1.4 (≈ 3.66 µM) | 2.3 (≈ 6.01 µM) | > 50 | > 50 | > 50 | > 50 | > 50 | > 50 | > 50 | > 50 | > 50 | > 50 | > 50 | 2.5 (≈ 6.54 µM) | 3.7 (≈ 9.67 µM) | IC50 (Cryptococcus neoformans): > 50 µg/mL; IC50 (Candida parapsilosis): > 50 µg/mL; IC50 (Aspergillus fumigatus): > 50 µg/mL; IC50 (Sporothrix schenckii): > 50 µg/mL; IC50 (Candida albicans): > 50 µg/mL
6 | COC(=O)[C@@H](NC(=O)[C@H](C(C)C)n1sc2ccccc2c1=O)C(C)C | > 50 | > 50 | > 2000 | > 50 | > 50 | > 50 | > 50 | > 50 | > 50 | > 50 | > 50 | > 50 | > 50 | > 50 | > 50 | > 50 | > 50 | > 50 | > 50 | > 50 | IC50 (Cryptococcus neoformans): > 50 µg/mL; IC50 (Candida parapsilosis): > 50 µg/mL; IC50 (Aspergillus fumigatus): > 50 µg/mL; IC50 (Sporothrix schenckii): > 50 µg/mL; IC50 (Candida albicans): > 50 µg/mL
7 | CC(=O)Nc1ccccc1-n1sc2ccccc2c1=O | > 50 | > 50 | > 2000 | > 50 | > 50 | > 50 | > 50 | > 50 | > 50 | > 50 | > 50 | > 50 | > 50 | > 50 | > 50 | > 50 | > 50 | > 50 | > 50 | > 50 | IC50 (Cryptococcus neoformans): > 50 µg/mL; IC50 (Candida parapsilosis): > 50 µg/mL; IC50 (Aspergillus fumigatus): > 50 µg/mL; IC50 (Sporothrix schenckii): > 50 µg/mL; IC50 (Candida albicans): > 50 µg/mL
8 | OC(Cn1cncn1)(Cn1cncn1)c1ccc(F)cc1F [FLUCONAZOLE] | – | – | – | – | – | – | – | – | > 32 | – | – | – | – | 2 (≈ 6.53 µM) | 2 (≈ 6.53 µM) | > 32 | 2 (≈ 6.53 µM) | 1 (≈ 3.27 µM) | – | – | –

Source: ChEMBL document CHEMBL3994637, “Broad spectrum anti-infective properties of benzisothiazolones and the parallels in their anti-bacterial and anti-fungal effects” (Bioorg Med Chem Lett, 2017)
